Measurements from ChEMBL document CHEMBL4043277, “Enantioselective inhibitory abilities of enantiomers of notoamides against RANKL-induced formation of multinuclear osteoclasts” (Bioorg Med Chem Lett, 2017).
pIC50: −log10 of the molar value. Activity calls are given as the source filed them. The calls are words filed in the database; no cut-off is given here.

Key:
RAW264 [1] = test: Inhibition of RANKL-induced formation of multinuclear osteoclasts in mouse RAW264 cells at 10 ug/ml after 4 days by p-NPP substrate based absorbance method; type: functional, cell-based
How it was run: (§1)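 RAW264 cells in MEMα/10% FBS were plated for one day, then treated with compound plus soluble RANKL (250 ng/mL) for four days. After a PBS wash, cells were lysed on ice for 10 min in TRAP buffer (tartrate/acetate, pH 5.7). Extract was incubated with 2.5 mM p-nitrophenyl phosphate at 37°C for 4 h and stopped with NaOH. A405 was read in quadruplicate.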

[2] = Inhibition of RANKL-induced Ocstamp mRNA expression in mouse RAW264 cells at 5 uM after 5 days by RT-PCR method relative to control; type: functional; conditions: RAW264.7, 120 h
How it was run: (§2)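 RAW264 cells grown in MEMα with 10% heat-inactivated FBS and penicillin/streptomycin at 37°C, 5% CO2. Cells were co-treated with RANKL (50 ng/mL) and compound for five days. Total RNA was analysed by real-time RT-PCR with SYBR Green: 95 °C 10 min, then cycles of 95 °C 10 s, annealing 5 s, 72 °C 14 s. Expression was calculated from duplicate experiments.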

[3] = Inhibition of RANKL-induced Ctsk mRNA expression in mouse RAW264 cells at 5 uM after 5 days by RT-PCR method relative to control; type: functional; conditions: RAW264.7, 120 h; how it was run: as §2
[4] = Inhibition of RANKL-induced Acp5 mRNA expression in mouse RAW264 cells at 5 uM after 5 days by RT-PCR method relative to control; type: functional; conditions: RAW264.7, 120 h; how it was run: as §2
[5] = Inhibition of RANKL-induced Dcstamp mRNA expression in mouse RAW264 cells at 5 uM after 5 days by RT-PCR method relative to control; type: functional; conditions: RAW264.7, 120 h; how it was run: as §2
[6] = Inhibition of RANKL-induced Atp6v0d2 mRNA expression in mouse RAW264 cells at 5 uM after 5 days by RT-PCR method relative to control; type: functional; conditions: RAW264.7, 120 h; how it was run: as §2
RAW264 [7] = test: Inhibition of RANKL-induced formation of multinuclear osteoclasts in mouse RAW264 cells at 5 uM after 4 days by TRAP staining based assay; type: functional, cell-based
How it was run: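 RAW264 cells were treated with compound plus soluble RANKL (250 ng/mL) for four days, then fixed in 4% paraformaldehyde for 10 min at room temperature. They were stained 1 h at room temperature with naphthol AS-MX phosphate/fast red violet LB in tartrate/acetate, pH 5.2. TRAP-positive cells with three or more nuclei were scored as multinuclear osteoclasts.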

[8] = Inhibition of RANKL-induced formation of multinuclear osteoclasts in mouse RAW264 cells after 4 days by p-NPP substrate based absorbance method; type: functional, cell-based; conditions: RAW264.7, 96 h; how it was run: as §1
[9] = Inhibition of RANKL-induced Nfatc1 mRNA expression in mouse RAW264 cells at 5 uM after 5 days by RT-PCR method relative to control; type: functional; conditions: RAW264.7, 120 h; how it was run: as §2

| SMILES | osteoclast formation inhibition (active/not active) (RAW264 [1]) | other results |
| --- | --- | --- |
| CC1(C)C=Cc2c(ccc3c2NC(=O)[C@@]32C[C@@]34NC(=O)[C@]5(CCCN5C3=O)C[C@H]4C2(C)C)O1 | Active |  |
| CC(C)=CCc1c(O)ccc2c3c([nH]c12)C(C)(C)[C@H]1CC24CCCN2C(=O)C1(C3)NC4=O (mixture of isomers) | Active |  |
| CC1(C)C=Cc2c(ccc3c2NC(=O)[C@]32C[C@]34NC(=O)[C@@]5(CCCN5C3=O)C[C@@H]4C2(C)C)O1 | Active |  |
| CC1(C)C=Cc2c(ccc3c4c([nH]c23)C(C)(C)[C@H]2C[C@@]35CCCN3C(=O)[C@]2(C4)NC5=O)O1 | Active |  |
| C=CC(C)(C)[C@@]12Nc3c(ccc4c3C=CC(C)(C)O4)[C@]1(O)C[C@H]1C(=O)N3CCC[C@H]3C(=O)N12 | inactive |  |
| CC1(C)C=Cc2c(ccc3c4c([nH]c23)C(C)(C)[C@@H]2C[C@]35CCCN3C(=O)[C@@]2(C4)NC5=O)O1 | Active |  |
| C=CC(C)(C)[C@]1(C[C@@H]2NC(=O)[C@@H]3CCCN3C2=O)C(=O)Nc2c1ccc1c2C=CC(C)(C)O1 | inactive |  |
| CC(C)=CCc1c(O)ccc2c3c([nH]c12)C(C)(C)[C@@H]1C[C@@]24CCCN2C(=O)[C@]1(C3)NC4=O |  | inhibition at 5 µM [2]: 20 to 50%; inhibition at 5 µM [3]: 20 to 50%; inhibition at 5 µM [4]: 20 to 50%; inhibition at 5 µM [5]: 20 to 50%; inhibition at 5 µM [6]: 20 to 50%; inhibition (RAW264 [7]): inactive; pIC50 [8]: 5.77; inhibition at 5 µM [9]: 20 to 50% |
| CC1(C)C=Cc2c(ccc3c2N(O)C(=O)[C@@]32C[C@@]34NC(=O)[C@]5(CCCN5C3=O)C[C@H]4C2(C)C)O1 | Active |  |
| CC(C)=CCc1c(O)ccc2c3c([nH]c12)C(C)(C)[C@H]1C[C@]24CCCN2C(=O)[C@@]1(C3)NC4=O |  | pIC50 [8]: 5.36 |
| CC1(C)C=Cc2c(ccc3c2N(O)C(=O)[C@]32C[C@]34NC(=O)[C@@]5(CCCN5C3=O)C[C@@H]4C2(C)C)O1 | Active |  |
